Experimental data published in ChEMBL document CHEMBL5143728, “Next-Generation Diprovocims with Potent Human and Murine TLR1/TLR2 Agonist Activity That Activate the Innate and Adaptive Immune Response” (J Med Chem, 2022).
Calls of active or inactive are those of the source. The calls are words filed in the database; no cut-off is given here.

What was measured:
Toll-like receptor 1/2 [1] = target: T1, Toll-like receptor 1/2 (Homo sapiens, UniProt O60603+Q15399); experiment: Agonist activity at TLR1/TLR2 in human THP-1 derived macrophages assessed as stimulation of TNF alpha release measured for 4 hrs by ELISA based assay; assay type: cell-based
T1 sequence (O60603 whole entry): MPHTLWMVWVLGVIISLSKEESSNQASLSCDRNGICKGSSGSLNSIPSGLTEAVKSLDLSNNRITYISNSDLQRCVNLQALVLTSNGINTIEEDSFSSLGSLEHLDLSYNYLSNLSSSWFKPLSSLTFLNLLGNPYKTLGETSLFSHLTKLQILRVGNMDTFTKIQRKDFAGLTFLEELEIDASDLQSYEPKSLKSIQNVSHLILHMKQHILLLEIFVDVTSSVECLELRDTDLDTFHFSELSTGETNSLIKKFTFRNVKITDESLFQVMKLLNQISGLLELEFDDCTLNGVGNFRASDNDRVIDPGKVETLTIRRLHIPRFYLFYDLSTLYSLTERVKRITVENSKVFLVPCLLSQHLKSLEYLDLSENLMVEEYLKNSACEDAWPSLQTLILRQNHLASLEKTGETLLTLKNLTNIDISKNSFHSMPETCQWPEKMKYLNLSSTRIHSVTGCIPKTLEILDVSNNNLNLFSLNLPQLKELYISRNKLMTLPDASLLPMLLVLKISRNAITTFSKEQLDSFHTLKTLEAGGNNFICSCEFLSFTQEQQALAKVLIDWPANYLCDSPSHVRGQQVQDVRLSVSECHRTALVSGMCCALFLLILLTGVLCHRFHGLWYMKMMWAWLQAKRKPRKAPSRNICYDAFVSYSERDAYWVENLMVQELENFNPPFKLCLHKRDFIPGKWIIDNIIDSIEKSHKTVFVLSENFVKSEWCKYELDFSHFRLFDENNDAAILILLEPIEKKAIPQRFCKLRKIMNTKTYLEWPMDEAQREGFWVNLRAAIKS
T1 sequence (Q15399 whole entry): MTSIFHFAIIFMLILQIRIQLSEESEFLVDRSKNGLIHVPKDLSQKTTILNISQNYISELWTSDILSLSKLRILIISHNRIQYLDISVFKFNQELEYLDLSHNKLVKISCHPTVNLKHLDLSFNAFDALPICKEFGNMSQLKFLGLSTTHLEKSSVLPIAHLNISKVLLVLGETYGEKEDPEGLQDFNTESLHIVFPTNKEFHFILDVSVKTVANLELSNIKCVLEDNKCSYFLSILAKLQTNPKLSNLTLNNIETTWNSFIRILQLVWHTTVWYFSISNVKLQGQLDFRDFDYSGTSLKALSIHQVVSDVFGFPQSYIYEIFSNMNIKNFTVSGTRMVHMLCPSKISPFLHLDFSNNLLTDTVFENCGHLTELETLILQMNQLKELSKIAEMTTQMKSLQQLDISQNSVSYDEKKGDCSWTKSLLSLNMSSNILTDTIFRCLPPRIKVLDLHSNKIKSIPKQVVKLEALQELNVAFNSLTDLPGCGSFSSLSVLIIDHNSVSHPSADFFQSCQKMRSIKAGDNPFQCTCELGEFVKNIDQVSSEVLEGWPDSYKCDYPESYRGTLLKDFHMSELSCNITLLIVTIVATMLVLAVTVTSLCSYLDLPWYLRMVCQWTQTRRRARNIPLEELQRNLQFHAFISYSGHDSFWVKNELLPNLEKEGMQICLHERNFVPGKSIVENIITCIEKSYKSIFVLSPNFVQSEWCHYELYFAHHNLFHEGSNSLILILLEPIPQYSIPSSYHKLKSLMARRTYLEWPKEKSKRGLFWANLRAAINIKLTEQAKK
How it was run: (§1)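 THP-1 cells differentiated with 100 nM PMA in RPMI/10% FBS for 24 h, washed, then rested 24 h in fresh medium. Seeded at 0.5 × 10⁵ cells/well and exposed to graded compound concentrations for 4 h, with final DMSO held at 0.1%. LPS served as positive control and DMSO as negative control. Supernatant human TNF-α was read by ELISA. EC50 from duplicate means.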

Toll-like receptor 1/2 [2] = target: Toll-like receptor 1/2 (Mus musculus, UniProt Q9EPQ1+Q9QUN7); experiment: Agonist activity at TLR1/TLR2 in wild type C57BL/6J mouse macrophages assessed as stimulation of TNF alpha release measured for 4 hrs by ELISA based assay; assay type: cell-based, Macrophage
Toll-like receptor 1/2 (Mus musculus, UniProt Q9EPQ1+Q9QUN7), sequence (Q9QUN7 whole entry): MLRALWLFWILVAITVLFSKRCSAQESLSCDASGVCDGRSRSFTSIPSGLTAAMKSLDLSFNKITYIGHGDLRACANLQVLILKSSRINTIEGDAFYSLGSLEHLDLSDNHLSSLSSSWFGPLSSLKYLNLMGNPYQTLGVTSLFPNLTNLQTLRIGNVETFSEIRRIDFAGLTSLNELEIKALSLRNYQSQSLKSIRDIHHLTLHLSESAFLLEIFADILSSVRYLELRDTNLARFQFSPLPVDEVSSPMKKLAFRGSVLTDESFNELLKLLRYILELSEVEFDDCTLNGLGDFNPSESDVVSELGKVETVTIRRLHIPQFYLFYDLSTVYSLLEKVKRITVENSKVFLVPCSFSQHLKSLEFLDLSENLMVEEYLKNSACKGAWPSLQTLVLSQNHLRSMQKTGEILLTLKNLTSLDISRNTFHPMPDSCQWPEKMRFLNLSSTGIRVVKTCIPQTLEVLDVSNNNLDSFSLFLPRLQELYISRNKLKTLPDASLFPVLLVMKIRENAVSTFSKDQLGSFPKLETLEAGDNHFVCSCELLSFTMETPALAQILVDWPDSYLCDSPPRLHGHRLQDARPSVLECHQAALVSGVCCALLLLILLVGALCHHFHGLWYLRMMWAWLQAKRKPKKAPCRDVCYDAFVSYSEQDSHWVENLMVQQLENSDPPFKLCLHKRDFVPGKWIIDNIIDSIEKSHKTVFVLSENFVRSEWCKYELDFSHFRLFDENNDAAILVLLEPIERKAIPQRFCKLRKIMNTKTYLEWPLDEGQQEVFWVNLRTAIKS
Toll-like receptor 1/2 (Mus musculus, UniProt Q9EPQ1+Q9QUN7), sequence (Q9EPQ1 whole entry): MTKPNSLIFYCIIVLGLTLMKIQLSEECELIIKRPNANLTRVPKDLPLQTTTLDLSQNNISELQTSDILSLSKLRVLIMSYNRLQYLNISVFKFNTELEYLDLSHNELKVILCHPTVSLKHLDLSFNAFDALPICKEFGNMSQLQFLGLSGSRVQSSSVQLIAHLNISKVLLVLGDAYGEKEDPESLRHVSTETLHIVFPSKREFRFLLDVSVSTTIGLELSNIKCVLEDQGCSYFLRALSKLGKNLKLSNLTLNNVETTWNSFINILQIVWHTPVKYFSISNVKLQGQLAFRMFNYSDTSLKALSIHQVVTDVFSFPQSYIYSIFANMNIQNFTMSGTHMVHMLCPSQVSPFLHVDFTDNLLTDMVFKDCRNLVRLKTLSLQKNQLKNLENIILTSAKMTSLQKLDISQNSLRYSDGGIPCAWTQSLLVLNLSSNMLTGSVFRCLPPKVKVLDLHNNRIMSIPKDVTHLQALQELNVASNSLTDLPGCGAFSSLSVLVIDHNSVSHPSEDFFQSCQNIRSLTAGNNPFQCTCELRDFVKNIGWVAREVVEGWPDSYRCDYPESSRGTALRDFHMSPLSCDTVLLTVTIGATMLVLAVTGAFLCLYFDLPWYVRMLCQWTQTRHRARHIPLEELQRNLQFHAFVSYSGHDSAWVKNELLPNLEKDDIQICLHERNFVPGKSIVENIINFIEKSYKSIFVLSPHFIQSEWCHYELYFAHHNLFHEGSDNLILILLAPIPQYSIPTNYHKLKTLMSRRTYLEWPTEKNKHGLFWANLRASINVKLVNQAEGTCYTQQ
How it was run: (§2)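 Thioglycolate-elicited peritoneal macrophages from wild type C57BL/6J mice, harvested by PBS lavage 4 d after i.p. 4% thioglycolate. Cultured in DMEM/10% FBS at 37 °C, 5% CO2, seeded at 1 × 10⁵ cells/well and exposed to graded compound concentrations for 4 h, with final DMSO ≤0.5% held constant. LPS served as positive control. Supernatant mouse TNF-α was read by ELISA. EC50 from duplicate means.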

Splenocyte = experiment: In vivo cytotoxicity against C57BL/6 mouse-derived splenocytes loaded with SIINFEKL peptide allografted in immunized C57BL/6J mouse at 10 mg/kg, IM on day 0 and day 28 followed by spleenocytes injection on day 7 and day 35 and measured on day 9 and 37 by flow cytometry; assay type: functional, organism-based
Mus musculus [3] = experiment: Immuno-adjuvant activity in C57BL/6J mouse assessed as increase in level of OVA specific Goat Anti-Mouse IgG1-HRP antibody at 10 mg/kg, IM co-treated with ovalbumin at 5 mg/kg incubated for 1 hrs measured on day 14 by ELISA; assay type: functional, organism-based
How it was run: (§3)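 Female 8-week C57BL/6J mice (ca. 20 g) given i.m. 200 μg (10 mg/kg) agonist mixed with 100 μg OVA (5 mg/kg, low endotoxin) in DMSO:Tween 80:saline 1:1:8 on day 0. Controls received vehicle or OVA alone; 5–8 mice/group. Serum OVA-specific IgG, IgG1 and IgG2b measured by ELISA on day 14. Mean ± SD; one-way ANOVA with Tukey test.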

Mus musculus [4] = experiment: Immuno-adjuvant activity in C57BL/6J mouse assessed as increase in level of OVA specific Goat Anti-Mouse IgG-HRP antibody at 10 mg/kg, IM co-treated with ovalbumin at 5 mg/kg incubated for 1 hrs measured on day 14 by ELISA; assay type: functional, organism-based; how it was run: as §3
[5] = target: Toll-like receptor 1/2 (Mus musculus) (UniProt Q9QUN7+Q9EPQ1); experiment: Agonist activity at TLR1/TLR2 in wild type C57BL/6J mouse macrophages assessed as stimulation of TNF alpha release measured for 4 hrs by ELISA based assay relative to diprovocim-1; assay type: cell-based; design: Activity: concentration or dose not given beside the values; settings: Macrophage, filed as agonist; how it was run: as §2
Toll-like receptor 1/2 [6] = target: T1, Toll-like receptor 1/2; experiment: Agonist activity at TLR1/TLR2 in human THP-1 derived macrophages assessed as stimulation of TNF alpha release measured for 4 hrs by ELISA based assay relative to diprovocim-1; assay type: cell-based; design: Activity: concentration or dose not given beside the values; settings: filed as agonist; how it was run: as §1
Mus musculus [7] = experiment: Immuno-adjuvant activity in C57BL/6J mouse assessed as increase in level of OVA specific Goat Anti-Mouse IgG2b-HRP antibody at 10 mg/kg, IM co-treated with ovalbumin at 5 mg/kg incubated for 1 hrs measured on day 14 by ELISA; assay type: functional, organism-based; how it was run: as §3
Peritoneal macrophage [8] = experiment: Stimulation of TNF alpha release in TLR4-sufficient wild type C3H/HeOuJ mouse peritoneal macrophage at 500 nM; assay type: functional, cell-based
How it was run: (§4)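 Peritoneal macrophages from Tlr4-WT C3H/HeOuJ mice or Tlr4 P712H-mutant C3H/HeJ mice, stimulated with agonist at 500 nM. Released TNF-α measured. LPS run as positive control.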

Peritoneal macrophage [9] = experiment: Stimulation of TNF alpha release in TLR4- deficient mutant C3H/HeJ mouse peritoneal macrophage at 500 nM; assay type: functional, cell-based; how it was run: as §4

Compound	EC50 (Toll-like receptor 1/2 [1]) [nM]	EC50 (Toll-like receptor 1/2 [2]) [nM]	Activity (Splenocyte)	Activity (Mus musculus [3])	Activity (Mus musculus [4])	Activity [5] [%]	Activity (Toll-like receptor 1/2 [6]) [%]	Activity (Mus musculus [7])	Activity (Peritoneal macrophage [8])	Activity (Peritoneal macrophage [9])	Emax [5] [%]	Emax (Toll-like receptor 1/2 [6]) [%]
CC(C)(C)OC(=O)NCC(=O)OCCCCCCCCCCCCNC(=O)[C@@H]1CN(C(=O)c2ccc(C(=O)N3C[C@@H](C(=O)N[C@H]4C[C@@H]4c4ccccc4)[C@H](C(=O)N[C@H]4C[C@@H]4c4ccccc4)C3)cc2)C[C@H]1C(=O)N[C@H]1C[C@@H]1c1ccccc1	0.14	0.75	Active	Active	Active	550	100	Active	–	–	–	–
O=C(N[C@H]1C[C@@H]1c1ccccc1)[C@@H]1CN(C(=O)c2ccc(C(=O)N3C[C@@H](C(=O)N[C@H]4C[C@@H]4c4ccccc4)[C@H](C(=O)N[C@H]4C[C@@H]4c4ccccc4)C3)cc2)C[C@H]1C(=O)N[C@H]1C[C@@H]1c1ccccc1	–	–	Active	Active	Active	–	–	Active	Active	Active	–	–
CCNC(=O)[C@@H]1CN(C(=O)c2ccc(C(=O)N3C[C@@H](C(=O)N[C@H]4C[C@@H]4c4ccccc4)[C@H](C(=O)N[C@H]4C[C@@H]4c4ccccc4)C3)cc2)C[C@H]1C(=O)N[C@H]1C[C@@H]1c1ccccc1	17	360	–	–	–	–	–	–	–	–	130	90
CCCCCCCCCCNC(=O)[C@@H]1CN(C(=O)c2ccc(C(=O)N3C[C@@H](C(=O)N[C@H]4C[C@@H]4c4ccccc4)[C@H](C(=O)N[C@H]4C[C@@H]4c4ccccc4)C3)cc2)C[C@H]1C(=O)N[C@H]1C[C@@H]1c1ccccc1	0.1	650	–	–	–	–	–	–	–	–	260	100
